From ChEMBL document CHEMBL4354800, “Amphiphilic nebramine-based hybrids Rescue legacy antibiotics from intrinsic resistance in multidrug-resistant Gram-negative bacilli” (Eur J Med Chem, 2019) come the findings set out here.

Holding throughout (format): functional
For experiment [1], the system named is Pseudomonas aeruginosa. Put plainly: Potentiation of minocycline-induced antimicrobial activity against MDR/XDR Pseudomonas aeruginosa isolate 100036 harboring GyrA Thr83Ile mutant assessed as minocycline MIC80 incubated for 18 hrs by broth microdilution method (reference value: 32 microg/ml). Particulars: isolate 100036, 18 h.
The subject of experiment [2] is Pseudomonas aeruginosa. Description: Potentiation of minocycline-induced antimicrobial activity against MDR/XDR Pseudomonas aeruginosa isolate PA259-96918 harboring GyrA Thr83Ile mutant assessed as minocycline MIC80 incubated for 18 hrs by broth microdilution method (reference value: 32 microg/ml). The note with it: isolate PA259-96918, 18 h. In general terms: Dilution methods test growth across graded concentrations, often in twofold steps.

Experiment [3] concerns Pseudomonas aeruginosa. Put plainly: Potentiation of minocycline-induced antimicrobial activity against MDR/XDR Pseudomonas aeruginosa isolate 101243 devoid of GyrA Thr83Ile mutant assessed as minocycline MIC80 incubated for 18 hrs by broth microdilution method (reference value: 32 microg/ml). Particulars: isolate 101243, 18 h.
Experiment [4] has as its system Pseudomonas aeruginosa. Put plainly: Potentiation of rifampicin-induced antibacterial activity against MDR/XDR Pseudomonas aeruginosa isolate 100036 harboring GyrA T83I mutant assessed as fold reduction in rifampicin MIC at 7.5 uM incubated for 18 hrs by broth microdilution method. An outline of the steps:
(§1)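 CLSI broth microdilution. Overnight cultures were set to 0.5 McFarland in saline, diluted 1:50 in Mueller-Hinton broth to a final 5 × 10^5 CFU/mL, and incubated 18 h at 37 °C against 2-fold antibiotic dilutions. A fixed adjuvant level was present throughout. MIC = lowest concentration with no visible turbidity, confirmed at 590 nm. Potentiation = fold drop in antibiotic MIC versus antibiotic alone.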

Experiment [5] relates to Pseudomonas aeruginosa. Put plainly: Potentiation of minocycline-induced antimicrobial activity against MDR/XDR Pseudomonas aeruginosa isolate 100036 harboring GyrA Thr83Ile mutant assessed as minocycline MIC50 incubated for 18 hrs by broth microdilution method (reference value: 16 microg/ml). Particulars: isolate 100036, 18 h.
For experiment [6], the system named is Acinetobacter baumannii. Put plainly: Potentiation of rifampicin-induced antibacterial activity against multidrug-resistant Acinetobacter baumannii AB027 assessed as fold reduction in rifampicin MIC at 7.5 uM incubated for 18 hrs by broth dilution method. Summed up: as §1
Experiment [7] has as its system Pseudomonas aeruginosa. Put plainly: Potentiation of minocycline-induced antibacterial activity against MDR/XDR Pseudomonas aeruginosa isolate 100036 harboring GyrA T83I mutant assessed as fold reduction in minocycline MIC at 7.5 uM incubated for 18 hrs by broth microdilution method.
Experiment [8] deals with Pseudomonas aeruginosa. Put plainly: Potentiation of minocycline-induced antimicrobial activity against MDR/XDR Pseudomonas aeruginosa isolate PA264-104354 harboring GyrA Thr83Ile mutant assessed as minocycline MIC80 incubated for 18 hrs by broth microdilution method (reference value: 32 microg/ml). The note with it: isolate PA264-104354, 18 h.
For experiment [9], the system named is Pseudomonas aeruginosa. Put plainly: Potentiation of minocycline-induced antimicrobial activity against MDR/XDR Pseudomonas aeruginosa isolate 101885 harboring GyrA Thr83Ile mutant assessed as minocycline MIC80 incubated for 18 hrs by broth microdilution method (reference value: 32 microg/ml). The note with it: isolate 101885, 18 h.
Experiment [10] concerns Pseudomonas aeruginosa. Description: Potentiation of moxifloxacin-induced antibacterial activity against MDR/XDR Pseudomonas aeruginosa isolate 91433 devoid of GyrA T83I mutant assessed as fold reduction in moxifloxacin MIC at 7.5 uM incubated for 18 hrs by broth microdilution method. An outline of the steps:
as §1

The subject of experiment [11] is Pseudomonas aeruginosa. Description: Potentiation of rifampicin-induced antimicrobial activity against MDR/XDR Pseudomonas aeruginosa isolate 91433 devoid of GyrA Thr83Ile mutant assessed as rifampicin MIC50 incubated for 18 hrs by broth microdilution method (reference value: 8 microg/ml). The note with it: isolate 91433, 18 h.
For a further experiment, the system named is Klebsiella pneumoniae. Description: Antimicrobial activity against Klebsiella pneumoniae 113254 incubated for 18 hrs by broth dilution method. Particulars: Klebsiella pneumoniae, 113254, 18 h. Summed up:
(§2)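 CLSI broth microdilution. Overnight cultures were adjusted to 0.5 McFarland in saline, diluted 1:50 in Mueller-Hinton broth, and inoculated at a final 5 × 10^5 CFU/mL. Compounds were tested as 2-fold serial dilutions and incubated 18 h at 37 °C. MIC was the lowest concentration with no visible turbidity, confirmed by absorbance at 590 nm.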

Experiment [12] has as its system Pseudomonas aeruginosa. Put plainly: Potentiation of minocycline-induced antibacterial activity against wild type Pseudomonas aeruginosa PAO1 assessed as fold reduction in minocycline MIC at 4.1 uM incubated for 18 hrs by broth microdilution method. Summed up: (§3)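 Antibiotic MIC determined by CLSI broth microdilution (MHB, 5 × 10^5 CFU/mL, 18 h, 37 °C), once alone and once with a fixed concentration of the adjuvant. Potentiation is the ratio of the antibiotic MIC alone to its MIC in the presence of the adjuvant.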

The test system of experiment [13] is Acinetobacter baumannii. Put plainly: Synergistic antibacterial activity against multidrug-resistant Acinetobacter baumannii AB110193 assessed as fractional inhibitory concentration index in presence of minocycline incubated for 18 hrs by broth dilution method.
The subject of experiment [14] is Pseudomonas aeruginosa. Put plainly: Potentiation of rifampicin-induced bactericidal activity in MDR/XDR Pseudomonas aeruginosa isolate PA259-96918 harboring GyrA T83I mutant assessed as complete eradication of bacteria at 4 ug/ml incubated for 4 hrs in presence of 1 to 4 ug/ml rifampicin by time kill curve assay. An outline of the steps:
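Time-kill assay against XDR P. aeruginosa PA259. Overnight culture adjusted to 0.5 McFarland in saline, diluted 1:50 in LB. Incubated at 37 °C for 24 h with rifampicin and adjuvant, alone or combined at various concentrations. Aliquots taken at intervals, serially diluted in PBS and plated on LB agar. Colonies counted after 20 h at 37 °C. Untreated cells as control.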

The test system of another experiment is Escherichia coli. Put plainly: Antimicrobial activity against Escherichia coli 94474 incubated for 18 hrs by broth dilution method. The note with it: Escherichia coli, 94474, 18 h. An outline of the steps:
as §2

The test system of experiment [15] is Pseudomonas aeruginosa. Put plainly: Antimicrobial activity against XDR Pseudomonas aeruginosa isolate PA264 infected in Galleria mellonella larvae assessed as survival rate at 75 mg/kg co-administered with 75 mg/kg rifampicin at 2 hrs post-inoculation measured after 24 hrs relative to control. An outline of the steps: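 G. mellonella larvae were injected with ~5 CFU of P. aeruginosa PA264 (10 µL of 5 × 10^2 CFU/mL in PBS) and held 2 h at 37 °C. A single 10 µL injection followed: monotherapy or rifampicin + compound (25+25, 50+50 or 75+75 mg/kg), with PBS as control. Larvae kept at 37 °C were scored every 6 h to 24 h; dead = no response to touch. n = 30 (two runs of 15); Kaplan-Meier.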

In experiment [16] the test system is Acinetobacter baumannii. Put plainly: Antimicrobial activity against multidrug-resistant Acinetobacter baumannii ATCC 17978 incubated for 18 hrs by broth dilution method. The note with it: ATCC 17978, 18 h. Summed up:
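Broth microdilution per CLSI: overnight cultures set to 0.5 McFarland in saline, diluted 1:50 in Mueller-Hinton broth to a final 5 × 10^5 CFU/mL, added to 2-fold serial dilutions, incubated 18 h at 37 °C; MIC is the lowest concentration without visible turbidity, confirmed at 590 nm.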

Experiment [17] deals with Pseudomonas aeruginosa. Description: Potentiation of moxifloxacin-induced antibacterial activity against MDR/XDR Pseudomonas aeruginosa isolate PA259-96918 harboring GyrA T83I mutant assessed as fold reduction in moxifloxacin MIC at 9 uM incubated for 18 hrs by broth microdilution method. An outline of the steps:
as §1

In experiment [18] the test system is Pseudomonas aeruginosa. Description: Potentiation of moxifloxacin-induced antibacterial activity against wild type Pseudomonas aeruginosa PAO1 assessed as fold reduction in moxifloxacin MIC at 9 uM incubated for 18 hrs by broth microdilution method. An outline of the steps: as §3

One may read the MIC80 as an inhibitory concentration at the 80% level, which refers to growth in some studies and to a panel of isolates in others. A word on the MIC50: it is the lowest concentration that inhibits either 50% of growth or 50% of the strains tested, depending on the study. With `COc1c(N2C[C@@H]3CCCN(CCCCCCCCCCCCO[C@@H]4[C@@H](O)[C@H](N)C[C@H](N)[C@H]4O[C@H]4O[C@H](CN)[C@@H](O)C[C@H]4N)[C@@H]3C2)c(F)cc2c(=O)c(C(=O)O)cn(C3CC3)c12.Cl.Cl.Cl.Cl.Cl`, the MIC80 with Pseudomonas aeruginosa [1], in the experiment with Pseudomonas aeruginosa [2], in the experiment with Pseudomonas aeruginosa [3], with Pseudomonas aeruginosa [8] and in the experiment with Pseudomonas aeruginosa [9] was 1 µg/mL in each case. The “fold change (FC)” value in the experiment with Pseudomonas aeruginosa [4] was found to be 256; in the experiment on Acinetobacter baumannii [6], 32; with Pseudomonas aeruginosa [7], 32; in the experiment with Pseudomonas aeruginosa [10], 16. For the same compound, the results for the MIC50 in the experiment on Pseudomonas aeruginosa [5] and in the experiment with Pseudomonas aeruginosa [11] were 0.5 µg/mL and 0.06 µg/mL, respectively.
By MIC is commonly meant the lowest concentration found to suppress growth. A high value points to weaker potency. Take `Cl.Cl.Cl.Cl.Cl.NC[C@H]1O[C@H](O[C@H]2[C@H](OCCCCCCCCCCCCN3CCN(c4cc5c(cc4F)c(=O)c(C(=O)O)cn5C4CC4)CC3)[C@@H](O)[C@H](N)C[C@@H]2N)[C@H](N)C[C@@H]1O`: the figures for the MIC in the experiment on Klebsiella pneumoniae, against Escherichia coli and against Acinetobacter baumannii [16] were 128 µg/mL, above 128 µg/mL and 128 µg/mL, respectively. Besides, the “fold change (FC)” value in the experiment with Pseudomonas aeruginosa [12] is 32. Moreover, in the experiment on Acinetobacter baumannii [13], the “fractional inhibitory concentration index (FICI)” value is reported as above 1. For the same compound, in the experiment on Pseudomonas aeruginosa [14], the Activity is on record as 100%. Further, in the experiment on Pseudomonas aeruginosa [15], the survival at 75 mg/kg turned out to be 53%.
`Cl.Cl.Cl.Cl.Cl.Cl.NC[C@H]1O[C@H](O[C@H]2[C@H](OCCCCCCCCCCN3CCN(Cc4cccc5ccccc45)CC3)[C@@H](O)[C@H](N)C[C@@H]2N)[C@H](N)C[C@@H]1O`: the “fold change (FC)” value in the experiment on Pseudomonas aeruginosa [17] amounted to 64; in the experiment with Pseudomonas aeruginosa [18] it was 32.
